One molecule from ChEMBL document CHEMBL1909591, “Design, synthesis, and SAR studies of novel polycyclic acids as potent and selective inhibitors of human 11β-hydroxysteroid dehydrogenase type 1 (11β-HSD-1)” (Bioorg Med Chem Lett, 2011) can be followed below.

Each structure is given as a SMILES string. Calls of active or inactive are those of the source. The rule behind the calls is not given here.

For series [1], the target named is 11-beta-hydroxysteroid dehydrogenase 1 (Mus musculus, UniProt P50172). Kind of series: Inhibition of mouse 11beta-HSD-1.
11-beta-hydroxysteroid dehydrogenase 1, sequence (P50172 whole entry): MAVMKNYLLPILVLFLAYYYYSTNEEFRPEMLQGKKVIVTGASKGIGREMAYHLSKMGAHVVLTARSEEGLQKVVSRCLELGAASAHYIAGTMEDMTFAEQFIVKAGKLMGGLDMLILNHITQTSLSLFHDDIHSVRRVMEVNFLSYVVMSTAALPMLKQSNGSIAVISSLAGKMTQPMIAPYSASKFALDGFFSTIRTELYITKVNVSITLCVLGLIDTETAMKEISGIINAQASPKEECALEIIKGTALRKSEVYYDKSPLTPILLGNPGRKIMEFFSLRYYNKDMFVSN
Another series concerns the target Cytochrome P450 3A4 (Homo sapiens, UniProt P08684). The series can be described thus: Inhibition of CYP3A4. Format: ADME.
A short description of series [2]: Metabolic stability in human liver microsomes assessed as compound remaining after 10 mins. Format: ADME, Microsome. The conditions noted are these: liver microsomes, read-out: Stability. (Microsomes from liver hold many membrane-bound enzymes, among them those of drug oxidation.)
For another series, the target named is T1, Cytochrome P450 1A2 (Homo sapiens, UniProt P05177).
T1 sequence (P05177 whole entry): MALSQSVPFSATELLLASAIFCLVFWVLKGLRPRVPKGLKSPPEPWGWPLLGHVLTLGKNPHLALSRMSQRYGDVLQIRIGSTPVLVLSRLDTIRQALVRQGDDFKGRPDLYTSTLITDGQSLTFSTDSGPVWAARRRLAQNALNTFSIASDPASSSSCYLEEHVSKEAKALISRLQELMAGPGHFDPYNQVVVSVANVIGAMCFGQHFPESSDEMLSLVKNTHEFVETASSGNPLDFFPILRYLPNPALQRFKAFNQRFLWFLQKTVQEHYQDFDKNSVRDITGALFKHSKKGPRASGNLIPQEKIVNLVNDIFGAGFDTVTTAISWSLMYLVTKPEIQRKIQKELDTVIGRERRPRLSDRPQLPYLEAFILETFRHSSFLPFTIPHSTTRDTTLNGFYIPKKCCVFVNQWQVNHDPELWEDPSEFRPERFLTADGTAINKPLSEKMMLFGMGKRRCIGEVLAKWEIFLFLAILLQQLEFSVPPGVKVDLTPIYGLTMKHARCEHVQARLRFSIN
The series can be described thus: Inhibition of CYP1A2. Format: ADME.

The target of another series is Cytochrome P450 2D6 (Homo sapiens, UniProt P10635). Kind of series: Inhibition of CYP2D6. Format: ADME.
Cytochrome P450 2D6, sequence (P10635 whole entry): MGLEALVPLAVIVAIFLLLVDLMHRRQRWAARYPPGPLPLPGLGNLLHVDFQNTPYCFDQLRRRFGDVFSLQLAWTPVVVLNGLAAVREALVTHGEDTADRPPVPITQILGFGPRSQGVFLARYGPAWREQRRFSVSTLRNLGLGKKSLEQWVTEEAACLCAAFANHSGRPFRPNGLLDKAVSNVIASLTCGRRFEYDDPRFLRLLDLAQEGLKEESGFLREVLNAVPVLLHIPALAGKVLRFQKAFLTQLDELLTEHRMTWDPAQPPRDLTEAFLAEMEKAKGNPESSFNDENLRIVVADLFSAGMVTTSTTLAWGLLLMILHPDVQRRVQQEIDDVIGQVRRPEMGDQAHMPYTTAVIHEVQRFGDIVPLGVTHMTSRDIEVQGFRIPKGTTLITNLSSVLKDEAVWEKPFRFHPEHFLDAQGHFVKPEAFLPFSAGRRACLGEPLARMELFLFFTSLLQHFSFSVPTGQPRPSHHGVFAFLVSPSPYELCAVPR
In the next series the target is Cytochrome P450 2C9 (Homo sapiens, UniProt P11712). The series can be described thus: Inhibition of CYP2C9. Format: ADME.
Cytochrome P450 2C9, sequence (P11712 whole entry): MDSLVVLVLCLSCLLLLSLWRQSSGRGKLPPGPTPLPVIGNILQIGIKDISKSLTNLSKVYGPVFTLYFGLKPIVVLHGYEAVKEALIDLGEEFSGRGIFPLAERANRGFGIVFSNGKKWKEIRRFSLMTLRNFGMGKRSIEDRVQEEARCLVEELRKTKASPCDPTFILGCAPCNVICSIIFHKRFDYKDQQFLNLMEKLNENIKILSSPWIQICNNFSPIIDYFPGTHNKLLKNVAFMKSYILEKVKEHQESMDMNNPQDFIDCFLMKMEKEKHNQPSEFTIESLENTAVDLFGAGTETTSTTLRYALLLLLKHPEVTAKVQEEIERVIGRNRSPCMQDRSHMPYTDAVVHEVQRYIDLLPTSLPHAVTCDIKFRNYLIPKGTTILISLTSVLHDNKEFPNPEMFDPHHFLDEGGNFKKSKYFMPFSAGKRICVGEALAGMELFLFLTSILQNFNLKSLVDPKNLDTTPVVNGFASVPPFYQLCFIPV
A short description of series [3]: Metabolic stability in mouse liver microsomes assessed as compound remaining after 10 mins. Format: ADME, Microsome. The settings on record: liver microsomes, read-out: Stability.
Series [4] is described as follows: AUC (0 to 8 hrs) in mouse at 30 umol/kg. Further details: time < 8 hr, dose 30 umol/kg. The conditions noted are these: plasma. Format: ADME, organism-based. In short, it runs like this: (§1)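 Oral dosing in mice, with the compound in water containing 0.5% methocel and 0.1% Tween 80. Plasma concentrations were measured at 1, 4 and 8 h after dosing.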
The target of another series is Cytochrome P450 2C19 (Homo sapiens, UniProt P33261). Kind of series: Inhibition of CYP2C19. Format: ADME.
Cytochrome P450 2C19, sequence (P33261 whole entry): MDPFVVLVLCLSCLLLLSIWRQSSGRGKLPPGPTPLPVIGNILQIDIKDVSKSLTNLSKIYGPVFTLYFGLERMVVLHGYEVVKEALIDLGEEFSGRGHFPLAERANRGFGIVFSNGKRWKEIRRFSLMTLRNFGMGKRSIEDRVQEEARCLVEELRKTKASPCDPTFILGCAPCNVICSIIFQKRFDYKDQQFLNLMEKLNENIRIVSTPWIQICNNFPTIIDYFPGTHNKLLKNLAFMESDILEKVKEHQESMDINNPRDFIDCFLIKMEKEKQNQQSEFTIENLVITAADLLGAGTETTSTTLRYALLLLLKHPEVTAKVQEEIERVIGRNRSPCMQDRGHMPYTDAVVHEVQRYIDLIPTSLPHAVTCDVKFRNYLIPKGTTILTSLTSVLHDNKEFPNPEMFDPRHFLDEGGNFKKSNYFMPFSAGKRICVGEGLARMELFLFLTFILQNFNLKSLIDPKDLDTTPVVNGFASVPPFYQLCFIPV
The nature of series [5]: Cmax in mouse at 30 umol/kg. Format: ADME, organism-based. Further details: dose 30 umol/kg. The settings on record: in vivo. In short, it runs like this:
as §1

Series [6] concerns the target T2, Nuclear receptor subfamily 1 group I member 2 (Homo sapiens, UniProt O75469).
T2 sequence (O75469 whole entry): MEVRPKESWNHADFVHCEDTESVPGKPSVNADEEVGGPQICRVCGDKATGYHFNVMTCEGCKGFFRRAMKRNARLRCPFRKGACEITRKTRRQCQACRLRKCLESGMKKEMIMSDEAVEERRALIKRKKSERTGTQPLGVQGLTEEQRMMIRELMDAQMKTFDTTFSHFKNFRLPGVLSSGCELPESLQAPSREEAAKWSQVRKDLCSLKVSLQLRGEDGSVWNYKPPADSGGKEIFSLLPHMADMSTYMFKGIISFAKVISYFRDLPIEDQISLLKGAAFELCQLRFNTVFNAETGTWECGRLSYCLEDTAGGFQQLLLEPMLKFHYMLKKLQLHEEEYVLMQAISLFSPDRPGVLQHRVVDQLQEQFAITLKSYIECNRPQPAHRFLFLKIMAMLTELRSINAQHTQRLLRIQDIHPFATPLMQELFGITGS
Kind of series: Transactivation of PXR.

The target in series [7] is T3, Peroxisome proliferator-activated receptor delta (Homo sapiens) (UniProt Q03181).
T3 sequence (whole entry): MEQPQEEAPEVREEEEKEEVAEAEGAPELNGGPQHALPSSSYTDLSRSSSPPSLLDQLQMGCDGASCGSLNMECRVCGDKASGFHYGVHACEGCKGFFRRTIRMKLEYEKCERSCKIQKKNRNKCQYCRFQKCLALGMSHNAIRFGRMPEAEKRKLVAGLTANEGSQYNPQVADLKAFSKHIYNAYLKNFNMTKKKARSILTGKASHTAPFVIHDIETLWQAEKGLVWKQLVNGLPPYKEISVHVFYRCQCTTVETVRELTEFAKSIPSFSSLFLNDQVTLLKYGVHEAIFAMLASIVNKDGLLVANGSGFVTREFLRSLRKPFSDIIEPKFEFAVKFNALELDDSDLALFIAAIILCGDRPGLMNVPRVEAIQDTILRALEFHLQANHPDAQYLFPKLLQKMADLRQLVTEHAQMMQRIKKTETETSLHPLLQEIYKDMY
Kind of series: Activation of PPARdelta up to 30 uM.

The target of series [8] is T4, Peroxisome proliferator-activated receptor gamma (Homo sapiens) (UniProt P37231).
T4 sequence (whole entry): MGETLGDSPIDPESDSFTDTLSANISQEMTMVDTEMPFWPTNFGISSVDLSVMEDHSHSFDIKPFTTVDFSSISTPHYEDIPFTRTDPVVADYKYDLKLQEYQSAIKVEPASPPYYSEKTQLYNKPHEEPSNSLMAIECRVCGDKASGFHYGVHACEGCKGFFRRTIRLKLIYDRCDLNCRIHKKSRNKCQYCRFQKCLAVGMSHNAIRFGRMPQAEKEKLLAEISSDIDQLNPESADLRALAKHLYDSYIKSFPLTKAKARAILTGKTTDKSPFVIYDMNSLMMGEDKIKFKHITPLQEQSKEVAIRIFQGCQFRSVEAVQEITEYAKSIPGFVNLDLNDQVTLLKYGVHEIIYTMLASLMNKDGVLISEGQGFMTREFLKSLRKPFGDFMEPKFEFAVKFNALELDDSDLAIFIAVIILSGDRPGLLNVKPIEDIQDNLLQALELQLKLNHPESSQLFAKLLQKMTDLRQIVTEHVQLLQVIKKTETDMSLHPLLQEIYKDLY
The series can be described thus: Activation of PPARgamma up to 30 uM.

In series [9] the target is T5, Peroxisome proliferator-activated receptor alpha (Homo sapiens) (UniProt Q07869).
T5 sequence (whole entry): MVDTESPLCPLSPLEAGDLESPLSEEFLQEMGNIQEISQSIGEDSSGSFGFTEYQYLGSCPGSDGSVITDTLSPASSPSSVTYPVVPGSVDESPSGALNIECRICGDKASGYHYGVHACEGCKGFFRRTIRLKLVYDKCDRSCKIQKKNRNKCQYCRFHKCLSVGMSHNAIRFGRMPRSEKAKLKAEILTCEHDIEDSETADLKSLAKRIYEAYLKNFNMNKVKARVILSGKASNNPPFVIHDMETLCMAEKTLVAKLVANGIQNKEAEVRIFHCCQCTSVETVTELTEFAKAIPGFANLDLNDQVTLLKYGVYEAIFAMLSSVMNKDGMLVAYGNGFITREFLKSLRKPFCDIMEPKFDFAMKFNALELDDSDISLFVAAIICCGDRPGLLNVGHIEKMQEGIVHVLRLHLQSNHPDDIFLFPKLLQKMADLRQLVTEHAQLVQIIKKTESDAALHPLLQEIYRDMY
The series can be described thus: Activation of PPARalpha up to 30 uM.

Series [10] concerns the target Voltage-gated inwardly rectifying potassium channel KCNH2 (Homo sapiens, UniProt Q12809). The series can be described thus: Inhibition of human ERG.
The target of series [11] is T6, 11-beta-hydroxysteroid dehydrogenase type 2 (Homo sapiens) (UniProt P80365).
T6 sequence (whole entry): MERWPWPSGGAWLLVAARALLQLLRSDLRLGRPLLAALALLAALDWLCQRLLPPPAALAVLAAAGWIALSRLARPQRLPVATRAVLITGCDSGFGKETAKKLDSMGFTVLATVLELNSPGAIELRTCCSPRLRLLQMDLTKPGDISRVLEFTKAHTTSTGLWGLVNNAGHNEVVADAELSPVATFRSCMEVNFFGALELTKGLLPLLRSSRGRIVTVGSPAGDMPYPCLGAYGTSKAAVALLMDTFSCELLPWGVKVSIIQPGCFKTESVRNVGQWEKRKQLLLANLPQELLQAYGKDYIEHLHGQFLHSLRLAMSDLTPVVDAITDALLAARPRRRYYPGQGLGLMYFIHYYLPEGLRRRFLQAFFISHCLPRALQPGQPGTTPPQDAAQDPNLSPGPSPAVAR
Kind of series: Inhibition of human 11beta-HSD-2 at 10 uM.

The target of series [12] is 11-beta-hydroxysteroid dehydrogenase type 2 (Homo sapiens) (UniProt P80365). The series can be described thus: Inhibition of human 11beta-HSD-2.

Voltage-gated inwardly rectifying potassium channel KCNH2, sequence (Q12809 whole entry): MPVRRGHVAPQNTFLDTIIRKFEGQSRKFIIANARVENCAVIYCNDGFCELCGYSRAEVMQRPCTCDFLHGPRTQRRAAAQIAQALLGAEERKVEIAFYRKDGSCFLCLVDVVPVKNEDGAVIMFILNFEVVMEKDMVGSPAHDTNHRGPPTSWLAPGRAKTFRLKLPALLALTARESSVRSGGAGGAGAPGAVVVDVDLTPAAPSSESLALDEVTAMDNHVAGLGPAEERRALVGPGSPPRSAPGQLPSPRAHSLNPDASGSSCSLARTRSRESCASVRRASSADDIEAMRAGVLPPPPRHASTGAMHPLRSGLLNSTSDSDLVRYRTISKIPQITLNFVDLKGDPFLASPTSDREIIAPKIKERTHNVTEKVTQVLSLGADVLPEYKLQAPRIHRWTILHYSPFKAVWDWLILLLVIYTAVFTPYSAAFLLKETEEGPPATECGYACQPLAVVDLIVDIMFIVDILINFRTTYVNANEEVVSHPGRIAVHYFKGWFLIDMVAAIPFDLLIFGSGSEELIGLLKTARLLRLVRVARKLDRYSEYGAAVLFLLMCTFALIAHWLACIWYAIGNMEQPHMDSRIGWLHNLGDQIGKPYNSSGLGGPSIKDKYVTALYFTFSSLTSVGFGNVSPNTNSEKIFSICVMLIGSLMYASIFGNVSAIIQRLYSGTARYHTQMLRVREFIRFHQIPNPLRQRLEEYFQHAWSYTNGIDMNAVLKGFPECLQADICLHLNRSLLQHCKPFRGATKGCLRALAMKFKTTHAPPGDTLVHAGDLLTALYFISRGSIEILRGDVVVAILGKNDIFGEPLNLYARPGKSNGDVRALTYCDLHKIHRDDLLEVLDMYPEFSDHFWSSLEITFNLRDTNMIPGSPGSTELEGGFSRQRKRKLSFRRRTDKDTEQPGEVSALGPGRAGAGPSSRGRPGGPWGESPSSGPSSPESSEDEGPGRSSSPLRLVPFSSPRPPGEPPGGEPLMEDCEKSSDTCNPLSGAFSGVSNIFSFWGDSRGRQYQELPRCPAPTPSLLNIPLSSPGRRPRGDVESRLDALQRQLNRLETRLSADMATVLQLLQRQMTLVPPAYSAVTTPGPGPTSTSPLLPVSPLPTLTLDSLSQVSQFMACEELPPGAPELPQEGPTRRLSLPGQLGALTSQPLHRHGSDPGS
Cytochrome P450 3A4, sequence (P08684 whole entry): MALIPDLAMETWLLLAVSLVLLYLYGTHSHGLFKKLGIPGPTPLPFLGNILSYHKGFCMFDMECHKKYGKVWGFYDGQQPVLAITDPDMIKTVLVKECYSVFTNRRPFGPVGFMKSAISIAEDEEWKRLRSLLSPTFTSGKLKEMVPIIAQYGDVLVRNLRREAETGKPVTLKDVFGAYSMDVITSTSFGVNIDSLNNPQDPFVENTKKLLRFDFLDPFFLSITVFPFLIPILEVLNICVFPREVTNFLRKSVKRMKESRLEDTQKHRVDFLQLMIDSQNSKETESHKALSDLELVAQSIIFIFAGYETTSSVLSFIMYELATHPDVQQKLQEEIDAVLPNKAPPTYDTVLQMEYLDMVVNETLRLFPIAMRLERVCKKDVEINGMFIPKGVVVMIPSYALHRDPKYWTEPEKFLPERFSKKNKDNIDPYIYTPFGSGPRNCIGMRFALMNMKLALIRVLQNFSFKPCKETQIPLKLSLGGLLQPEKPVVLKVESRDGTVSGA

As to `O=C(O)CC1(c2ccc(F)cc2)C2CC3CC(C2)CC1C3` (configuration not stated), the IC50 – broadly, the concentration that inhibits the measured activity by half – in [1] is 120 nM. Further, the “inhibition (INH)” value (against Cytochrome P450 3A4; against Cytochrome P450 1A2; against Cytochrome P450 2D6; against Cytochrome P450 2C9; at Cytochrome P450 2C19; in series [10]) was “Active” in each case. Further, the remaining at 10 min in [2] came out at 78%; in series [3] it was 48%. Besides, the AUC(0-t) (in general, the area under the concentration-time curve up to a stated or last time point) at 8 h in series [4] is 2 µM·h. The peak level in series [5] (Cmax) was 480 nM. In series [6], the EC50 (commonly the concentration needed to bring the measured effect to its halfway point) is over 50000 nM. The result in series [7], in [8] and in series [9] was inactive. In addition, the inhibition (usually the change of the read-out against control, counted positive when it falls) in series [11] was under 50%. Besides, in series [12], the inhibition result was “inactive”.
